Screening data as filed in PubChem BioAssay.
MEKK2 mut-MEK5: signal of MEK5 binding to mutant human MEKK2 PB1 domain | AID 1530 | bead flow cytometry, Alexa488-MEK5 binding to MEKK2 mutant | percent response, % at 10 µM | actives 0.35% (n = 290,000); in the data active = percent response above about 24%, passing the limit was not always enough
MEKK2wt PB1 HTS: raises or lowers MEK5 binding to wildtype human MEKK2 PB1 domain | Q9Y2U5 | bead flow cytometry, Alexa488-MEK5 binding to MEKK2 WT; actives lie on both sides | binding response (% of control), % at 10 µM | actives 1.1% (n = 290,000); in the data active = binding response below about 67% or above about 130%
WT yeast gro inh: growth inhibition of WT yeast, mitochondrial fusion screen. mitochondrial fusion phenotypic screen, WT strain. inhibition, % at 10 µM. actives 2.1% (n = 190,000). AID 1362; in the data active = inhibition above about 58%; tested in S. cerevisiae
MEKK3 PB1 HTS: raises or lowers MEK5 binding to the human MEKK3 PB1 domain | Q99759 | bead-based flow cytometry, Alexa488-MEK5 binding to MEKK3; actives lie on both sides; 0 = blocked by unlabeled MEK5, 100 = vehicle | binding response (% of control), % at 10 µM | actives 1.4% (n = 290,000);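 active = binding response more than 3 SD above or below the average of its plate-row segment, actives on both sides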;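 also: Alexa488 bead fluorescence after subtracting the streptavidin-only scavenger bead signal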
ABCG2 inh: human ABCG2 inhibition, ABCB1 as counter-screen. IgMXP3 cells, JC-1 efflux, flow cytometry. inhibition, % at 6.6 µM. actives 0.1% (n = 190,000);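 active = inhibition above 80%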;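 also: 0% = DMSO and 100% = nicardipine control wells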
Target sequence (Q9UNQ0 whole entry, looked up): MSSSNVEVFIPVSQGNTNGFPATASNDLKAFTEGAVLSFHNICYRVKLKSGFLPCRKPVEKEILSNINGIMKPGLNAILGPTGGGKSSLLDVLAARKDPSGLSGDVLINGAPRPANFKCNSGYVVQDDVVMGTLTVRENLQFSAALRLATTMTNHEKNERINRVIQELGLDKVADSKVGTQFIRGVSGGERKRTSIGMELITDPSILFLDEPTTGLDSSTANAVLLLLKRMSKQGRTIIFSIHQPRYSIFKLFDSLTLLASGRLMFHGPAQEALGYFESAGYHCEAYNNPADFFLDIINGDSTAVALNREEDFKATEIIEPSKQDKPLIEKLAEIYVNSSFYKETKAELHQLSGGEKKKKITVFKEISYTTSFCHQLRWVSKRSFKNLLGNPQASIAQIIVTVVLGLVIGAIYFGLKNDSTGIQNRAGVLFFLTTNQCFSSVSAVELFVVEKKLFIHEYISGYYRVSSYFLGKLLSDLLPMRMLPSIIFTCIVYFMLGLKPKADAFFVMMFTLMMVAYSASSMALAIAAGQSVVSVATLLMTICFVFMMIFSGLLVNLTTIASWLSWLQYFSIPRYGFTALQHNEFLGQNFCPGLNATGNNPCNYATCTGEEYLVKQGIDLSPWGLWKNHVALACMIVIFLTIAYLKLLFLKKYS
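test system = two drug-resistant human cell lines, ABCG2 and ABCB1 | amount = 3 million cells/mL final, two lines in 1:1 ratio | reagent = JC-1 transporter substrate | doses = one concentration, 6.6 µM final | incubation = 10 min at 25 °C | signal = flow cytometric JC-1 green MFI at 530 nm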
ABCB1 block: inhibitors of human ABCB1 transporter, ABCG2 counter-screen; CCRF-Adr cells, JC-1 efflux, flow cytometry; inhibition, % at 6.6 µM; actives 0.067% (n = 190,000); in the data active = inhibition above about 40%;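 also: 0% = vehicle and 100% = reference inhibitor; higher value means more JC-1 retained so stronger ABCB1 efflux block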
Active calls of the source: *. Only some compounds are listed: those with a hit (about 3.5% of all), similar ones and a draw of the others.

What do the screens show for `Cc1[nH]c2ccccc2c1C(=O)COc1ccccc1F`?
MEKK2 mut-MEK5: -39; MEKK2wt PB1 HTS: 103; WT yeast gro inh: -5; MEKK3 PB1 HTS: 106; ABCG2 inh: 6; ABCB1 block: 1

Results for COC(=O)c1ccc(C(=O)OC)c(NC(=O)C(C)(C)C)c1 ?
MEKK2 mut-MEK5: -1; MEKK2wt PB1 HTS: 103; WT yeast gro inh: -3; MEKK3 PB1 HTS: 109; ABCG2 inh: 10; ABCB1 block: 1

How did CCOc1cccc(CNCCSc2nnnn2C)c1 do in these assays?
MEKK2 mut-MEK5: -4; MEKK2wt PB1 HTS: 102; WT yeast gro inh: 8; MEKK3 PB1 HTS: 102; ABCG2 inh: 1; ABCB1 block: 1

What do the screens show for `CCC(C)n1c(=O)c(C(=O)Nc2ccccc2S(N)(=O)=O)c(O)c2ccccc21` (configuration not stated)?
MEKK2 mut-MEK5: 3; MEKK2wt PB1 HTS: 107; WT yeast gro inh: 65*; MEKK3 PB1 HTS: 106; ABCG2 inh: 0; ABCB1 block: 0

What do the screens show for `COc1c2ccc(C(=O)NCCCCc3ccccc3)cc2nn1C`?
MEKK2 mut-MEK5: 4; MEKK2wt PB1 HTS: 108; WT yeast gro inh: -2; MEKK3 PB1 HTS: 109; ABCG2 inh: 4; ABCB1 block: 0

Results for CCCOC(=O)c1cccc(NC(=O)COc2ccc([N+](=O)[O-])cc2)c1 ?
MEKK2 mut-MEK5: 2; MEKK2wt PB1 HTS: 106; WT yeast gro inh: 2; MEKK3 PB1 HTS: 102; ABCG2 inh: 9; ABCB1 block: 63*

How did CC(=O)CCc1oc2c([N+](=O)[O-])cccc2c1-c1ccc(C)o1 do in these assays?
MEKK2 mut-MEK5: -10; MEKK2wt PB1 HTS: 93; WT yeast gro inh: 69*; MEKK3 PB1 HTS: 101; ABCG2 inh: 18; ABCB1 block: 1

Results for CC1N(C)c2cc(NC(=O)c3ccco3)ccc2C1(C)C (configuration not stated) ?
MEKK2 mut-MEK5: 3; MEKK2wt PB1 HTS: -7.0*; WT yeast gro inh: 68; MEKK3 PB1 HTS: 101; ABCG2 inh: -4; ABCB1 block: -5

What do the screens show for `CCc1cc2c(=O)c(-c3cscn3)coc2cc1O`?
WT yeast gro inh: 69*; ABCG2 inh: 8; ABCB1 block: 1

What do the screens show for `CCCc1nnc(SCC(=O)N2CCCC(C)C2)n1CC1CCCO1` (configuration not stated)?
MEKK2 mut-MEK5: 6; MEKK2wt PB1 HTS: 110; WT yeast gro inh: -1; MEKK3 PB1 HTS: 110; ABCG2 inh: 3; ABCB1 block: 0

Results for CCOCCCNC(=O)C(NC(=O)c1cnccn1)c1ccc(C)cc1 (configuration not stated) ?
MEKK2 mut-MEK5: 1; MEKK2wt PB1 HTS: 102; WT yeast gro inh: -1; MEKK3 PB1 HTS: 99; ABCG2 inh: 5; ABCB1 block: 1

How did COc1ccc(-c2nc3ccccc3nc2-c2ccccc2)cc1 do in these assays?
MEKK2 mut-MEK5: -8; MEKK2wt PB1 HTS: 84; WT yeast gro inh: 40; MEKK3 PB1 HTS: 94; ABCG2 inh: 1; ABCB1 block: 0

How did S=c1[nH]nc(Cc2ccc(Br)cc2)n1/N=C/c1ccc(Cl)cc1 do in these assays?
MEKK2 mut-MEK5: 1; MEKK2wt PB1 HTS: 101; WT yeast gro inh: 93*; MEKK3 PB1 HTS: 103; ABCG2 inh: 1; ABCB1 block: 0

Results for CCN1/C(=C/c2ccc3ccccc3[n+]2CC)C=Cc2ccccc21 ?
MEKK2 mut-MEK5: 19; MEKK2wt PB1 HTS: 109; WT yeast gro inh: 83*; MEKK3 PB1 HTS: 101; ABCG2 inh: 9; ABCB1 block: 1

What do the screens show for `S=c1[nH]nc(Cc2noc3ccccc23)n1-c1ccccc1`?
MEKK2 mut-MEK5: 6; MEKK2wt PB1 HTS: 106; WT yeast gro inh: 10; MEKK3 PB1 HTS: 106; ABCG2 inh: 4; ABCB1 block: 1

How did O=C(OCc1cnc(Cl)s1)c1cccc(Cl)c1 do in these assays?
MEKK2 mut-MEK5: 3; MEKK2wt PB1 HTS: 109; WT yeast gro inh: 8; MEKK3 PB1 HTS: 104; ABCG2 inh: 1; ABCB1 block: 0

Results for COCCNC(=S)NCc1ccc2[nH]c3c(c2c1)CCCC3 ?
MEKK2 mut-MEK5: -2; MEKK2wt PB1 HTS: 102; WT yeast gro inh: -4; MEKK3 PB1 HTS: 113; ABCG2 inh: 1; ABCB1 block: 0

Results for Cc1onc(-c2c(F)cccc2Cl)c1C(=O)N1CCCCC1 ?
MEKK2 mut-MEK5: 2; MEKK2wt PB1 HTS: 105; MEKK3 PB1 HTS: 101

How did CC(C)OCCCNC(=O)c1cc(S(=O)(=O)N2CCc3ccccc32)cn1C do in these assays?
MEKK2 mut-MEK5: -1; MEKK2wt PB1 HTS: 101; MEKK3 PB1 HTS: 102

Results for CC(C)N(C(=S)NC1CC2CCC1C2)c1ccccc1 (configuration not stated) ?
MEKK2 mut-MEK5: -5; MEKK2wt PB1 HTS: 94; WT yeast gro inh: 65*; MEKK3 PB1 HTS: 98; ABCG2 inh: 3; ABCB1 block: 0

Results for CCOC(=O)c1c(C)nc2ccc(Cl)cc2c1-c1ccccc1 ?
MEKK2 mut-MEK5: -2; MEKK2wt PB1 HTS: 104; WT yeast gro inh: 64*; MEKK3 PB1 HTS: 103; ABCG2 inh: 8; ABCB1 block: 0

Results for CCCCCCCCOC(=O)c1c(CSC(=N)N)n(C)c2cc(Br)c(OC(C)=O)cc12 ?
MEKK2 mut-MEK5: 136*; MEKK2wt PB1 HTS: 281*; MEKK3 PB1 HTS: 105

How did COc1ccc(N2CCN(C(=O)c3ccc(Br)cc3)CC2)c([N+](=O)[O-])c1 do in these assays?
MEKK2 mut-MEK5: -2; MEKK2wt PB1 HTS: 96; WT yeast gro inh: 69*; MEKK3 PB1 HTS: 91; ABCG2 inh: 6; ABCB1 block: 1

What do the screens show for `CCN(CC)c1ccc(/C=C/C(=O)C2C(=O)C=C(C)OC2=O)cc1` (configuration not stated)?
MEKK2 mut-MEK5: 61*; MEKK2wt PB1 HTS: 72; WT yeast gro inh: 24; MEKK3 PB1 HTS: 108; ABCG2 inh: 35; ABCB1 block: 21

Results for Cc1ccccc1N(CC(=O)NC1CCCC1)C(=O)c1oc(C(C)(C)C)cc1C ?
MEKK2 mut-MEK5: 3; MEKK2wt PB1 HTS: 99; WT yeast gro inh: 5; MEKK3 PB1 HTS: 108; ABCG2 inh: 1; ABCB1 block: 1

Results for Cc1ccc(-n2nnnc2-c2ccccc2)cc1 ?
MEKK2 mut-MEK5: -2; MEKK2wt PB1 HTS: 96; WT yeast gro inh: 19; MEKK3 PB1 HTS: 96; ABCG2 inh: 3; ABCB1 block: 1

Results for CC1CCc2sc3nc(NCc4ccco4)n4ncnc4c3c2C1 (configuration not stated) ?
MEKK2 mut-MEK5: -4; MEKK2wt PB1 HTS: 93; WT yeast gro inh: 82*; MEKK3 PB1 HTS: 97; ABCG2 inh: 2; ABCB1 block: 1
